The source of these data is ChEMBL document CHEMBL4732044, “Discovery of a promising agent IQZ23 for the treatment of obesity and related metabolic disorders” (Eur J Med Chem, 2020).

The AUC(0-inf) is total exposure, with the tail of the curve extrapolated. Broadly, the Cmax is the highest concentration seen after dosing. One may read the half-life as the time needed for the level to fall by half in the phase considered. As usually defined, the bioavailability is the share of a dose that reaches the circulation, judged against a reference dose that is usually intravenous. The term AUC(0-t) denotes exposure summed from dosing to a finite time, without extrapolation to infinity. One may read the EC50 as the midpoint of the concentration-response curve. As a reminder, the solubility is how much of the substance goes into solution per volume. The Tmax is the time from dosing to the highest level. A word on the MRT inf: it is a mean duration of stay, worked out from the concentration-time curve.

In brackets after ≈: the same amount, converted by molar mass. Activity calls are given as the source filed them. Where only a bound is given, the exact number is not on record here.

Series [1] can be described thus: AUC(0 to infinity) in Sprague-Dawley rat at 5 mg/kg, po up to 24 hrs by LC-MS/MS analysis. The class given is ADME, organism-based. Further details: route oral, dose 5 mg/kg, time <=24. The following applies: in vivo. The essentials:
(§1)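 Male Sprague-Dawley rats (180-220 g, n = 3) were dosed intragastrically at 5 mg/kg in ethanol/saline (5:95). Plasma was collected at 0, 30 min, 1, 2, 4, 8, 12 and 24 h post-dose and quantified by LC-MS/MS. Pharmacokinetic parameters were derived from the plasma concentration-time profile.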

Series [2] deals with 3T3-L1. Description: Activation of AMPK pathway in adipogenic cocktail-induced mouse 3T3-L1 cells assessed as increase in phosphorylation AMPKalpha at Thr172 residue at 0.01 to 1 uM after 24 hrs by Western blot analysis. The class given is cell-based. The following applies: filed as activator, dose 0.01-1 µM. Summed up:
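Confluent 3T3-L1 pre-adipocytes exposed to adipogenic cocktail for 24 h with or without compound (0, 0.01, 0.1, 1 µM); DMSO vehicle. Lysates analysed by SDS-PAGE/Western blot for pAMPKα (Thr-172), normalized to actin, Ctrl set as 1. N = 4 independent experiments.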

The nature of series [3]: Cmax in Sprague-Dawley rat at 5 mg/kg, po up to 24 hrs by LC-MS/MS analysis. More on the design: route oral, dose 5 mg/kg, time <=24. The following applies: in vivo. It is filed as ADME, organism-based. Summed up: (§2)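 Male SD rats (180–220 g, n = 3) received compound in ethanol/saline (5:95), either intravenously at 2 mg/kg or intragastrically at 5 mg/kg. Plasma was sampled at 0, 0.5, 1, 2, 4, 8, 12 and 24 h. Concentrations were measured by LC-MS/MS, and PK parameters were calculated from the concentration–time data.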

The nature of series [4]: Half life in Sprague-Dawley rat liver microsomes assessed as rate constant […] up to 60 mins in presence of NADPH by LC-MS/MS analysis. It is filed as ADME, Microsome. In general terms: Microsomes from liver hold many membrane-bound enzymes, among them those of drug oxidation.
The nature of series [5]: Effect on total AKT level in mouse C2C12 cells at 1 uM after 6 hrs by Western blot analysis. The following applies: c2c12, 6 h. The class given is ADME, cell-based.
In series [6] the target is RAC-alpha serine/threonine-protein kinase (Mus musculus) (UniProt P31750). Description: Activation of AKT in mouse C2C12 cells assessed as AKT phosphorylation at […] 308 residue at 1 uM after 6 hrs by Western blot analysis. It is filed as cell-based. Summed up: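 C2C12 myoblasts kept in DMEM with 10% FBS and 1% penicillin/streptomycin at 37 °C under 5% CO2.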
Sequence of RAC-alpha serine/threonine-protein kinase (Mus musculus) (P31750 whole entry): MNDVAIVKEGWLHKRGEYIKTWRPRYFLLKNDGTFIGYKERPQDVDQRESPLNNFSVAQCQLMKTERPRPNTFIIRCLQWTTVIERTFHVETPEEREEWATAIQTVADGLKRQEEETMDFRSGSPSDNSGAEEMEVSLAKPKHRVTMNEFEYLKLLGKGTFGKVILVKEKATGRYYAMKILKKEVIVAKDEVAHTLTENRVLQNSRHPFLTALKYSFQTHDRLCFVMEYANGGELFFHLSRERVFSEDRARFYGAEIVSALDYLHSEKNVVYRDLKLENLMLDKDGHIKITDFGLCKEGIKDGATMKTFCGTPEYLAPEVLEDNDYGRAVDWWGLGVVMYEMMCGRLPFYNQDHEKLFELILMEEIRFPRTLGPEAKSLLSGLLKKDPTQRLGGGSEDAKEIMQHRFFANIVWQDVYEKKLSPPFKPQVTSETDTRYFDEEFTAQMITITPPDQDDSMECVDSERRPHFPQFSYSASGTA
(Immunoblotting shows a protein as a band on a membrane.)

The nature of series [7]: Oral bioavailability in Sprague-Dawley rat at 5 mg/kg up to 24 hrs by LC-MS/MS analysis. The following applies: in vivo. The class given is ADME, organism-based. Summed up: as §2
In series [8] the test system is 3T3-L1. The experiment in a line: Activation of AMPK pathway in mouse 3T3-L1 cells assessed as increase in number of mitochondria copy at 1 uM after 24 hrs in presence of compound C by mito-tracker staining based Confocal microscopic method. Summed up:
(§3)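 3T3-L1 cells grown in DMEM with 10% FBS at 37 °C and 5% CO2. After treatment, cells were stained for 30 min at 37 °C in the dark with 1 µM Mito-Tracker plus Hoechst 33342 (1:1000) and imaged by confocal microscopy (excitation 633 and 405 nm). Mitochondrial copy number was also taken as the mtDNA/nDNA ratio by PCR (cytochrome C versus 18S rRNA).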

The nature of series [9]: AUC(0 to t) in Sprague-Dawley rat at 5 mg/kg, po up to 24 hrs by LC-MS/MS analysis. It is filed as ADME, organism-based. Further details: route oral, dose 5 mg/kg, time <=24. Particulars: in vivo. Summed up:
as §1

For series [10], the system named is 3T3-L1. The experiment in a line: Lipid lowering activity in mouse 3T3-L1 cells assessed as reduction in adipogenic cocktail-induced triglyceride levels at 1 uM incubated for 6 days by GPO-POD assay relative to control. The class given is functional. More on the design: scale not given: the % may be the effect or the level left. Particulars: time 6 day. Summed up:
(§4)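 Confluent 3T3-L1 cells were treated from day 0 in cocktail (IBMX, dexamethasone, insulin) for 3 days, then re-dosed in insulin medium for 3 more days. For dose–response, concentrations were 0–10 µM (0.01, 0.1, 0.3, 1, 3, 10). On day 6, cells were lysed in 0.2% Triton X-100 and TG was measured by GPO-POD and normalized to BCA protein as % of control. EC50 was fitted from the dose–response. N = 4.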

The subject of series [11] is 3T3-L1. Description: Inhibition of mouse 3T3-L1 cells adipocyte differentiation assessed as reduction in adipogenic cocktail-induced C/EBPdelta mRNA expression after 24 hrs by RT-qPCR analysis. The following applies: dose 0.01-1 µM. It is filed as functional, cell-based. The essentials:
(§5)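 Confluent 3T3-L1 preadipocytes received differentiation cocktail (0.5 mM IBMX, 100 ng/mL dexamethasone, 2 µg/mL insulin) with compound (0.01–1 µM; metformin 1 mM) for 24 h. mRNA was measured by SYBR Green RT-qPCR (30 cycles), normalized to β-actin, with the differentiated control set to 1. N = 4 independent experiments.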
A general note: Real-time PCR tracks product formation cycle by cycle.

Series [12] is described as follows: Intrinsic clearance in Sprague-Dawley rat liver microsomes assessed as rate constant […] up to 60 mins in presence of NADPH by LC-MS/MS analysis. It is filed as ADME, Microsome. The following applies: read-out: CLH.
The subject of series [13] is 3T3-L1. The experiment in a line: Inhibition of mouse 3T3-L1 cells adipocyte differentiation assessed as reduction in adipogenic cocktail-induced PPARgamma mRNA expression after 24 hrs by RT-qPCR analysis. The class given is functional, cell-based. The following applies: dose 0.01-1 µM. The essentials:
as §5

The test system of series [14] is 3T3-L1. The experiment in a line: Lipid lowering activity in mouse 3T3-L1 cells assessed as reduction in adipogenic cocktail-induced triglyceride levels incubated for 6 days by GPO-POD assay. It is filed as functional, cell-based. Particulars: for EC50: 3T3-L1, 144 h. Summed up: as §4
Series [15] is described as follows: Aqueous solubility in PBS buffer at pH 7.4 after 24 hrs. The class given is physicochemical.
The subject of series [16] is 3T3-L1. The experiment in a line: Activation of AMPK pathway in mouse 3T3-L1 cells assessed as increase in oxygen consumption at 1 uM after 5 to 10 mins by XF-96 cell analyzer method. The class given is cell-based. The following applies: filed as activator, time 5-10 min. Summed up: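 3T3-L1 cells seeded in quintuplicate at 5000 cells/well in an XF-96 plate. Equilibrated in assay medium at 37 °C for 30 min. Baseline OCR measured over 3–5 min, then compound injected to final concentration and OCR measured at set time points. Cell number counted at end.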

Series [17] is described as follows: Tmax in Sprague-Dawley rat at 5 mg/kg, po up to 24 hrs by LC-MS/MS analysis. The class given is ADME, organism-based. The following applies: in vivo. Summed up: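 Male Sprague-Dawley rats (180-220 g, n = 3) were dosed intragastrically at 5 mg/kg in ethanol/saline (5:95); a separate iv arm received 2 mg/kg. Blood was drawn at 0, 30 min, 1, 2, 4, 8, 12 and 24 h and centrifuged to obtain plasma. Drug levels were measured by LC-MS/MS, and pharmacokinetic parameters were calculated from the concentration–time data.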

Series [18] is described as follows: MRT(0 to infinity) in Sprague-Dawley rat at 5 mg/kg, po up to 24 hrs by LC-MS/MS analysis. It is filed as ADME, organism-based. The following applies: in vivo. The essentials:
as §2

Series [19] relates to 3T3-L1. Description: Activation of AMPK pathway in mouse 3T3-L1 cells assessed as increase in number of mitochondria copy at 1 uM after 24 hrs by mito-tracker staining based Confocal microscopic method. The following applies: filed as activator. The essentials:
as §3

Series [20] is described as follows: Stability in Sprague-Dawley rat liver microsomes assessed as remaining compound […] up to 60 mins in presence of NADPH by LC-MS/MS analysis. It is filed as ADME, Microsome. The following applies: read-out: Stabilty.
The test system of series [21] is 3T3-L1. The experiment in a line: Inhibition of mouse 3T3-L1 cells adipocyte differentiation assessed as reduction in adipogenic cocktail-induced C/EBPalpha mRNA expression after 24 hrs by RT-qPCR analysis. The class given is functional, cell-based. The following applies: dose 0.01-1 µM. The essentials:
as §5

Series [22] has as its system 3T3-L1. Description: Inhibition of mouse 3T3-L1 cells adipocyte differentiation assessed as reduction in adipogenic cocktail-induced C/EBPbeta mRNA expression after 24 hrs by RT-qPCR analysis. The class given is functional, cell-based. Particulars: dose 0.01-1 µM. Summed up: as §5

As to `CN(C)CCCNc1nc(-c2[nH]c3ccccc3c2C=O)nc2ccccc12`, the total exposure AUC(0-inf) in series [1] is 294 ng·h/mL. The outcome in [2], in series [16] and in series [19] was Active. The same compound registered a maximum concentration (Cmax) in series [3] of 23.8 ng/mL. Also, the half-life in series [4] is 2.18 h. The Activity result in [5] was “Non-Toxic”; in series [10], 79.2%. Also, the result in series [6] and in [8] was inactive. This compound returned a bioavailability in series [7] of 43.8%. The compound also came in with an AUC(0-t) at 24 h in series [9] of 247 ng·h/mL. The inhibition result in series [11], in series [13], in [21] and in series [22] was “Dose-dependent effect” in each case. Also, the microsomal CLint in [12] was 6.3 µL/min/mg. For the same compound, the EC50 in series [14] came out at 91 nM. This compound came in with a solubility at 24 h in series [15] of 41.1 µg/mL (≈ 110 µM). Also, in [17], the Tmax was 4.7 h. In series [18], this compound showed an MRT inf of 9.62 h. The remaining at 1 h in [20] was found to be 71%.
As for `COc1ccc2[nH]c(-c3nc(NCCCCN4CCCC4)c4ccccc4n3)c(C=O)c2c1`, the AUC(0-inf) in series [1] is 384 ng·h/mL. Besides, the result in series [2], in series [16] and in [19] was Active. For the same compound, the peak concentration (Cmax) in series [3] is 37.1 ng/mL. Moreover, the half-life in series [4] was found to be 3.12 h. The Activity result in series [5] is “Non-Toxic”; in series [10] it was “>=50%”; in [14] (dose 1-5 µM, time 6.0 day), “Dose-dependent effect”. Moreover, the outcome in [6] and in series [8] was inactive. The bioavailability in series [7] turned out to be 48.6%. Besides, the exposure AUC(0-t) at 24 h in series [9] was 374 ng·h/mL. For the same compound, the inhibition entry in [11], in series [13], in series [21] and in series [22] was “Dose-dependent effect” each time. Further, in [12], the microsomal CLint worked out at 3.7 µL/min/mg. In addition, the EC50 in series [14] worked out at 33 nM. Also, in series [15], the solubility at 24 h was 73.3 µg/mL (≈ 165 µM). The Tmax in [17] was found to be 4 h. The same compound registered a mean residence time (MRT inf) in series [18] of 7.5 h. The remaining at 1 h in series [20] turned out to be 80.7%.
